The text below walks through data of ChEMBL document CHEMBL2375359, “Synthesis and antibacterial evaluation of novel pleuromutilin derivatives” (2013).

Values after ≈ are worked out from the molar mass of the structure shown.

What all share (format): functional
Assay [1] deals with Streptococcus agalactiae. Briefly: Antibacterial activity against Streptococcus agalactiae at 80 ug/ml after 24 hrs by Oxford cup assay. The note with it: read-out: IZ. In a few lines:
(§1)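 Oxford cup diffusion with clinical isolates. Inoculum made in 0.9% saline to a McFarland standard and spread evenly on nutrient agar. Compound solutions, prepared as for the agar dilution test, were added at the stated concentration to Oxford cups set equidistant on the agar surface. Inhibition zones were measured after 24 h at 37 °C.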

Assay [2] has as its system Streptococcus agalactiae. In words: Antibacterial activity against Streptococcus agalactiae at 160 ug/ml after 24 hrs by Oxford cup assay. The note with it: read-out: IZ. The essentials: as §1
Assay [3] relates to Escherichia coli. In words: Antibacterial activity against Escherichia coli at 80 ug/ml after 24 hrs by Oxford cup assay. The note with it: read-out: IZ. The essentials: as §1
Assay [4] deals with Streptococcus agalactiae. In words: Antibacterial activity against Streptococcus agalactiae at 320 ug/ml after 24 hrs by Oxford cup assay. The note with it: read-out: IZ. The essentials:
as §1

In assay [5] the test system is Escherichia coli. Briefly: Antibacterial activity against Escherichia coli at 160 ug/ml after 24 hrs by Oxford cup assay. The note with it: read-out: IZ. In a few lines:
as §1

In assay [6] the test system is Escherichia coli. Briefly: Antibacterial activity against Escherichia coli at 320 ug/ml after 24 hrs by Oxford cup assay. The note with it: read-out: IZ. In a few lines:
as §1

Assay [7] concerns Staphylococcus epidermidis. In words: Antibacterial activity against methicillin-resistant Staphylococcus epidermidis at 80 ug/ml after 24 hrs by Oxford cup assay. The note with it: read-out: IZ. In a few lines:
(§2)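 Oxford cup diffusion: clinical isolate inoculum in 0.9% saline set by McFarland standard, spread evenly on nutrient agar. Cups placed equidistant on the surface and filled with compound solutions prepared as for the agar dilution test, at several concentrations. Inhibition zone measured after 24 h at 37 °C.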

Assay [8] deals with Staphylococcus epidermidis. In words: Antibacterial activity against methicillin-resistant Staphylococcus epidermidis at 160 ug/ml after 24 hrs by Oxford cup assay. The note with it: read-out: IZ. In a few lines:
as §2

The test system of assay [9] is Staphylococcus epidermidis. In words: Antibacterial activity against methicillin-resistant Staphylococcus epidermidis at 320 ug/ml after 24 hrs by Oxford cup assay. The note with it: read-out: IZ. The essentials: as §2
Assay [10] relates to Staphylococcus aureus. In words: Antibacterial activity against methicillin-resistant Staphylococcus aureus at 80 ug/ml after 24 hrs by Oxford cup assay. The note with it: read-out: IZ. The essentials: as §2
The subject of assay [11] is Staphylococcus aureus. Briefly: Antibacterial activity against methicillin-resistant Staphylococcus aureus at 160 ug/ml after 24 hrs by Oxford cup assay. The note with it: read-out: IZ. The essentials:
as §2

The test system of assay [12] is Staphylococcus aureus. Briefly: Antibacterial activity against methicillin-resistant Staphylococcus aureus at 320 ug/ml after 24 hrs by Oxford cup assay. The note with it: read-out: IZ. In a few lines:
as §2

Assay [13] deals with Streptococcus agalactiae. Briefly: Antibacterial activity against Streptococcus agalactiae after 48 hrs by agar dilution method. In a few lines: (§3)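 Agar dilution per NCCLS on clinical isolates. 2-fold serial dilutions of compound (2 mL) mixed into 18 mL hot Mueller-Hinton agar. Inoculum from blood slants, adjusted to approx. 10⁵–10⁶ cfu/mL in sterile 0.90% NaCl, then spotted onto the plates. Incubated 36.5 °C, 48 h. MIC is the lowest concentration giving complete growth inhibition. Run in triplicate at pH 7.40.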
(In agar dilution, organisms are placed on agar that contains the substance at set levels.)

Assay [14] relates to Escherichia coli. Briefly: Antibacterial activity against Escherichia coli after 48 hrs by agar dilution method. The essentials: as §3
The subject of assay [15] is Staphylococcus epidermidis. In words: Antibacterial activity against methicillin-resistant Staphylococcus epidermidis after 48 hrs by agar dilution method. In a few lines: (§4)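 Agar dilution per NCCLS: 2-fold serial dilutions incorporated into hot Mueller-Hinton agar. Clinical isolates grown from blood slants, suspended in sterile 0.90% NaCl to about 10⁵–10⁶ cfu/mL, spotted onto plates. Incubation 36.5 °C, 48 h. MIC taken as the lowest concentration giving complete growth inhibition. Run in triplicate at pH 7.40.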

Assay [16] has as its system Staphylococcus aureus. In words: Antibacterial activity against methicillin-resistant Staphylococcus aureus after 48 hrs by agar dilution method. In a few lines:
as §4

One may read the MIC as the smallest concentration in the dilution series that meets the test's criterion for growth inhibition. Low values mean a more susceptible organism, high ones a less susceptible organism. With `C=C[C@]1(C)C[C@@H](OC(=O)CSCCN(CC)CC)[C@]2(C)[C@H](C)CC[C@]3(CCC(=O)[C@H]32)[C@@H](C)[C@@H]1O` [TIAMULIN], the zone of inhibition at 80 µg/mL with Streptococcus agalactiae [1] amounted to 11.1 mm; in the assay with Escherichia coli [3], 15.2 mm; in assay [7] it was 14.5 mm; with Staphylococcus aureus [10] it was 16.5 mm. Further, the zone of inhibition at 160 µg/mL amounted to 11.4 mm in the assay with Streptococcus agalactiae [2], 16.5 mm in the assay on Escherichia coli [5], 15.6 mm in [8] and 17.6 mm in the assay with Staphylococcus aureus [11]. The zone of inhibition at 320 µg/mL in the assay on Streptococcus agalactiae [4] was found to be 12.3 mm; in the assay on Escherichia coli [6] it was 18.3 mm; in assay [9], 16.4 mm; with Staphylococcus aureus [12] it was 18.3 mm. Besides, the MIC amounted to 2 µg/mL (≈ 4.05 µM) with Streptococcus agalactiae [13], 2 µg/mL (≈ 4.05 µM) against Escherichia coli [14], 2 µg/mL (≈ 4.05 µM) in assay [15] and 0.5 µg/mL (≈ 1.01 µM) in the assay with Staphylococcus aureus [16].
For the compound `C=C[C@]1(C)C[C@@H](OC(=O)CSC(C)(C)CNC(=O)[C@H](N)C(C)C)[C@]2(C)[C@H](C)CC[C@]3(CCC(=O)[C@H]32)[C@@H](C)[C@@H]1O` [VALNEMULIN], the zone of inhibition at 80 µg/mL in the assay on Streptococcus agalactiae [1] came to 12.8 mm; in the assay on Escherichia coli [3] it was 19.5 mm; in [7], 22.6 mm; with Staphylococcus aureus [10], 20.4 mm. In addition, the zone of inhibition at 160 µg/mL was determined as 14.5 mm with Streptococcus agalactiae [2], 23.7 mm in the assay on Escherichia coli [5], 25.9 mm in [8] and 22.9 mm with Staphylococcus aureus [11]. Also, the zone of inhibition at 320 µg/mL with Streptococcus agalactiae [4] is 15.8 mm; in the assay with Escherichia coli [6] it was 24.5 mm; in [9], 27.5 mm; in the assay with Staphylococcus aureus [12] it was 25.8 mm. The minimal inhibitory concentration (MIC) in the assay with Streptococcus agalactiae [13] came to 0.5 µg/mL (≈ 0.885 µM); in the assay with Escherichia coli [14], 0.5 µg/mL (≈ 0.885 µM); in assay [15], 0.5 µg/mL (≈ 0.885 µM); against Staphylococcus aureus [16] it was 0.125 µg/mL (≈ 0.221 µM).
